Reference: ChEMBL document CHEMBL4619818, “Mining Public Domain Data to Develop Selective DYRK1A Inhibitors” (ACS Med Chem Lett, 2020)
Converted amounts (≈) assume the structure as drawn. Blank lines part the entries; values can stand above or below the compound they belong to.

Columns and labels:
[1] = target: Cyclin-dependent kinase 2 (Homo sapiens) (UniProt P24941); assay: Inhibition of CDK2 (unknown origin) at 1 uM by PanQinase assay relative to control
[2] = target: T1, Dual specificity tyrosine-phosphorylation-regulated kinase 1A (Homo sapiens, UniProt Q13627); assay: Inhibition of DYRK1A (unknown origin) at 1 uM by PanQinase assay relative to control
[3] = target: T1, Dual specificity tyrosine-phosphorylation-regulated kinase 1A; assay: Inhibition of recombinant human N-terminal Hex-tagged DYRK1A (127 to 485 residues) expressed in Escherichia coli BL21 (DE3) incubated for 1.5 hrs by TR-FRET assay
[4] = Metabolic stability in human liver microsomes assessed as intrinsic clearance; assay type: ADME, Microsome; conditions: read-out: CLH
Procedure, shortened: (§1)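 Microsomal incubations with human or rat liver microsomes. Intrinsic clearance given in µL/min/mg; values are the mean of n = 2.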

[5] = target: T2, Dual specificity tyrosine-phosphorylation-regulated kinase 2 (Homo sapiens) (UniProt Q92630); assay: Inhibition of recombinant human full length DYRK2 (1 to 528 residues) expressed in mammalian expression system at 1 uM by DiscoverX competition binding assay relative to control
T2 sequence (whole entry): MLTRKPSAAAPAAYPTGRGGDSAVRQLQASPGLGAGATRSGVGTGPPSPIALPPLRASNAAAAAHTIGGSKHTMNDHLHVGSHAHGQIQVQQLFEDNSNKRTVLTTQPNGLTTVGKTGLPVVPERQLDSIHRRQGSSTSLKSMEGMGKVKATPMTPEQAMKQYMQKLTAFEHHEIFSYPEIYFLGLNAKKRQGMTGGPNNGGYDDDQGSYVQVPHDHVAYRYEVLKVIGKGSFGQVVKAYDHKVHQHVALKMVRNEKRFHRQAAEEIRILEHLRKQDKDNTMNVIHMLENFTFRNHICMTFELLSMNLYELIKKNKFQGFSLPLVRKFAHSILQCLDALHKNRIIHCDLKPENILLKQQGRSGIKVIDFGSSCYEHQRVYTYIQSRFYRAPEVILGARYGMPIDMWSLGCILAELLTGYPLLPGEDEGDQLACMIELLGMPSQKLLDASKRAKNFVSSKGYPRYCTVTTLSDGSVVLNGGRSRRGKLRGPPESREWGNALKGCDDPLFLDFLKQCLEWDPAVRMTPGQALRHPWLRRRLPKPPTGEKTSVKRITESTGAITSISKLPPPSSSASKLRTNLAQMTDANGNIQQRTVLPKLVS
Procedure, shortened: (§2)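 Competition binding assay with test compound at 1 µM inhibitor concentration. Result expressed as percent inhibition, single determination (n=1). The kinome-wide panel also gave a selectivity score, S-Score(40).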

[6] = Thermodynamic solubility of compound at pH 6.8; assay type: physicochemical; conditions: buffer, read-out: Therm_solubility
Procedure, shortened: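 Thermodynamic (intrinsic) solubility by shake-flask method in PBS buffer at pH 6.8. Reported in mg/mL from a single experiment.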

[7] = Apparent permeability from basolateral to apical side in dog MDCK-MDR1 cells; assay type: ADME, cell-based, Canis lupus familiaris
Procedure, shortened: (§3)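 MDCK cells transfected with human MDR1 gene. Apparent permeability coefficient (Papp, 10^-6 cm/s) measured across the cell layer in each direction, apical to basolateral and basolateral to apical. Mean values reported; efflux ratio taken as Papp B2A / Papp A2B.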

[8] = target: Dual specificity protein kinase CLK3 (Homo sapiens) (UniProt P49761); assay: Inhibition of recombinant human full length CLK3 (1 to 490 residues) expressed in bacterial expression system at 1 uM by DiscoverX competition binding assay relative to control; procedure, shortened: as §2
[9] = target: Dual specificity protein kinase CLK1 (Homo sapiens) (UniProt P49759); assay: Inhibition of recombinant human full length CLK1 (1 to 484 residues) expressed in bacterial expression system at 1 uM by DiscoverX competition binding assay relative to control; procedure, shortened: as §2
[10] = Efflux ratio of apparent permeability from basolateral to apical side over apical to basolateral side in dog MDCK-MDR1 cells; assay type: ADME, cell-based, Canis lupus familiaris
Procedure, shortened: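 MDCK cells transfected with human MDR1 gene (Cyprotex assay); permeability coefficient (Papp) measured in both directions, apical to basolateral and basolateral to apical; efflux ratio taken as mean Papp B2A divided by mean Papp A2B.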

[11] = Apparent permeability from apical to basolateral side in dog MDCK-MDR1 cells; assay type: ADME, cell-based, Canis lupus familiaris; procedure, shortened: as §3
[12] = target: T1, Dual specificity tyrosine-phosphorylation-regulated kinase 1A; assay: Inhibition of recombinant human DYRK1A (129 to 509 residues) expressed in mammalian expression system at 1 uM by DiscoverX competition binding assay relative to control; procedure, shortened: as §2
[13] = target: Cyclin-dependent kinase 2 (Homo sapiens) (UniProt P24941); assay: Inhibition of recombinant human full length CDK2 (1 to 298 residues) expressed in bacterial expression system at 1 uM by DiscoverX competition binding assay relative to control; procedure, shortened: as §2
[14] = Metabolic stability in rat liver microsomes assessed as intrinsic clearance; assay type: ADME, Microsome; conditions: read-out: CLH; procedure, shortened: as §1
[15] = target: Dual specificity tyrosine-phosphorylation-regulated kinase 1B (Homo sapiens) (UniProt Q9Y463); assay: Inhibition of recombinant human full length DYRK1B (1 to 629 residues) expressed in bacterial expression system at 1 uM by DiscoverX competition binding assay relative to control; procedure, shortened: as §2
[16] = target: Dual specificity protein kinase CLK2 (Homo sapiens) (UniProt P49760); assay: Inhibition of recombinant human partial length CLK2 (144 to 484 residues) expressed in bacterial expression system at 1 uM by DiscoverX competition binding assay relative to control; procedure, shortened: as §2
[17] = target: Glycogen synthase kinase-3 beta (Homo sapiens) (UniProt P49841); assay: Inhibition of recombinant human full length GSK3beta (1 to 433 residues) expressed in mammalian expression system at 1 uM by DiscoverX competition binding assay relative to control; procedure, shortened: as §2
[18] = target: T1, Dual specificity tyrosine-phosphorylation-regulated kinase 1A; assay: Binding affinity to DYRK1A (unknown origin) assessed as dissociation constant measured for 60 to 300 sec by SPR analysis

Dual specificity protein kinase CLK1 (Homo sapiens), sequence (P49759 whole entry, looked up, the tested form may be a part): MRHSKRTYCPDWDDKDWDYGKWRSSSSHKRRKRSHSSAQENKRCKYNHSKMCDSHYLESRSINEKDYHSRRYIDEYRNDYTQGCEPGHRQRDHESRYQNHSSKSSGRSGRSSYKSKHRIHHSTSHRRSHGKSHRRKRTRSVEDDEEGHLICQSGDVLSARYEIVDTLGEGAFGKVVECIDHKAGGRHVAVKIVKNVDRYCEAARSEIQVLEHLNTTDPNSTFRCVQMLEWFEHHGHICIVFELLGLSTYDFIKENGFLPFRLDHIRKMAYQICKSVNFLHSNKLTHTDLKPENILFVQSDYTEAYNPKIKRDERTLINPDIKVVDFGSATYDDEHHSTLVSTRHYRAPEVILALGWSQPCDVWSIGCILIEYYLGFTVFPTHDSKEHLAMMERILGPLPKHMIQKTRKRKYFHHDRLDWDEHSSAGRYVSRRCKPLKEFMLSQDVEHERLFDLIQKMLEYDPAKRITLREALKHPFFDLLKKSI
Dual specificity protein kinase CLK2 (Homo sapiens), sequence (P49760 whole entry, looked up, the tested form may be a part): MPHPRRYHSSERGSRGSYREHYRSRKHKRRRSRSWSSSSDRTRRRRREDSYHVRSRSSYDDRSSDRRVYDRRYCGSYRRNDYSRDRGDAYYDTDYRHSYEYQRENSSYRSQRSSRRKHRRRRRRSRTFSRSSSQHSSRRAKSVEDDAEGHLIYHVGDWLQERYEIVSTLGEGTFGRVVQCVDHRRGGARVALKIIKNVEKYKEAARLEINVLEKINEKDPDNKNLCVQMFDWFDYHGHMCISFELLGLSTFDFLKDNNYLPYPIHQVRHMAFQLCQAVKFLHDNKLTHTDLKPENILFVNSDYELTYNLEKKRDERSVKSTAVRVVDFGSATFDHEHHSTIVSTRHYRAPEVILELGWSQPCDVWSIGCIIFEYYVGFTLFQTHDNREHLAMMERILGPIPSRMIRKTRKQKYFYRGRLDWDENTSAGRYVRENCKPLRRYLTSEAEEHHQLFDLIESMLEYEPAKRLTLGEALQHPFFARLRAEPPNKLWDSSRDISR
Dual specificity protein kinase CLK3 (Homo sapiens), sequence (P49761 whole entry, looked up, the tested form may be a part): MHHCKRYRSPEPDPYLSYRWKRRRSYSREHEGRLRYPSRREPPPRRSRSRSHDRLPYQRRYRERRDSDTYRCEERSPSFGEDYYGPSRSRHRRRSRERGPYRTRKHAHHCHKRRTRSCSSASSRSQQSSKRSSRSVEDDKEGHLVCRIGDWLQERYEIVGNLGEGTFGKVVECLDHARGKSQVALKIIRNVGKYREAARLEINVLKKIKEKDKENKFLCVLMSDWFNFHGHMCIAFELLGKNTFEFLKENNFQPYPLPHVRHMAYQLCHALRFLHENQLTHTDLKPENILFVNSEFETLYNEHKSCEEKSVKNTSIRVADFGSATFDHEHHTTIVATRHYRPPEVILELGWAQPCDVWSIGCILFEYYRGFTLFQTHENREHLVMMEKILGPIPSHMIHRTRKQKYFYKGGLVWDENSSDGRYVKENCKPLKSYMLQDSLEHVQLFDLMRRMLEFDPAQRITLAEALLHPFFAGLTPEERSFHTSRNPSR
Dual specificity tyrosine-phosphorylation-regulated kinase 1B (Homo sapiens), sequence (Q9Y463 whole entry, looked up, the tested form may be a part): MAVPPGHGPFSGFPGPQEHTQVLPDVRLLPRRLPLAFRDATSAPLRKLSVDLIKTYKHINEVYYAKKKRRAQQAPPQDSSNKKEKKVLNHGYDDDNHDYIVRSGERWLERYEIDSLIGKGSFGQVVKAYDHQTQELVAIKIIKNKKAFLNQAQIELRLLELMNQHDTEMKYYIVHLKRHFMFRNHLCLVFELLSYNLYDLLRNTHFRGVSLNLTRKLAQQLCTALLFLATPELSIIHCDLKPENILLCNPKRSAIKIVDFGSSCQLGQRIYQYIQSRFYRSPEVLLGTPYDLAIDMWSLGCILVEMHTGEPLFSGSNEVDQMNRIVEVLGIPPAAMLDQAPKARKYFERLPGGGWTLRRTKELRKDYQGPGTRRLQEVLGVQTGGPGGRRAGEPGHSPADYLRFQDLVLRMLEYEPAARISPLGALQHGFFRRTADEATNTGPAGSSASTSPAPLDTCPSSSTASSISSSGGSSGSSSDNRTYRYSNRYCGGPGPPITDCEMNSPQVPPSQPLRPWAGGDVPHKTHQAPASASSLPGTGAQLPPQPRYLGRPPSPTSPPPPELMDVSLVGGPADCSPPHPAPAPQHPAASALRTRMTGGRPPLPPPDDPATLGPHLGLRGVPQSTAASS
Glycogen synthase kinase-3 beta (Homo sapiens), sequence (P49841 whole entry, looked up, the tested form may be a part): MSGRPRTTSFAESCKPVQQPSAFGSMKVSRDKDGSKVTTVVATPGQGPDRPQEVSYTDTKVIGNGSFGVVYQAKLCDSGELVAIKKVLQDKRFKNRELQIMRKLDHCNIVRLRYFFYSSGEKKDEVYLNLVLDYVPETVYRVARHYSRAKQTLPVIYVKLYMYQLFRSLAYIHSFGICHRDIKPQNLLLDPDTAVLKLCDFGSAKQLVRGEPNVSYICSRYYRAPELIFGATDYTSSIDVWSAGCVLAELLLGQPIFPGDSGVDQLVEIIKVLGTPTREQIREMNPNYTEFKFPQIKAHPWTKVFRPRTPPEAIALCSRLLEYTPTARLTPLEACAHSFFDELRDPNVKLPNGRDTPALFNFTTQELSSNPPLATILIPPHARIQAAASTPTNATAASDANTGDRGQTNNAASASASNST

inhibition [1]: 33%
inhibition [2]: 79%
IC50 [3]: 186 nM
SMILES: CN(c1ccccc1)c1nccc(-c2cnn3ncccc23)n1

IC50 [3]: 12 nM
SMILES: COc1cccc(Nc2nccc(-c3cnn4ncccc34)n2)c1 [PYRAZOLOPYRIDAZINE 1]

IC50 [3]: 64 nM
SMILES: Cc1ccccc1Nc1nccc(-c2cnn3ncccc23)n1

inhibition [1]: 98%
inhibition [2]: 97%
IC50 [3]: 38 nM
SMILES: c1ccc(Nc2nccc(-c3cnn4ncccc34)n2)cc1

IC50 [3]: 137 nM
SMILES: COc1ccccc1Nc1nccc(-c2cnn3ncccc23)n1

IC50 [3]: 5 nM
SMILES: N#Cc1cccc(Nc2nccc(-c3cnn4ncccc34)n2)c1 [GW778894X]

IC50 [3]: 97 nM
SMILES: COc1cccc(N(C)c2nccc(-c3cnn4ncccc34)n2)c1

SMILES: Cc1cccc(N(C)c2nccc(-c3cnn4ncccc34)n2)c1
microsomal CLint [4]: 75 µL/min/mg
inhibition [5]: 19%
solubility thermodynamic [6]: 10 µg/mL (≈ 31.6 µM)
Papp B→A [7]: 20.1 ×10⁻⁶ cm/s
inhibition [8]: 6%
inhibition [9]: 59%
efflux ratio [10]: 0.96
Papp A→B [11]: 20.9 ×10⁻⁶ cm/s
inhibition [12]: 65%
inhibition [13]: 12%
microsomal CLint [14]: 805 µL/min/mg
inhibition [15]: 0%
IC50 [3]: 76 nM
inhibition [16]: 59%
inhibition [17]: 4%

IC50 [3]: 103 nM
SMILES: N#Cc1ccc(Nc2nccc(-c3cnn4ncccc34)n2)cc1

Kd [18]: 8.9 nM
IC50 [3]: 7 nM
SMILES: Cc1cccc(Nc2nccc(-c3cnn4ncccc34)n2)c1
